Results taken from ChEMBL document CHEMBL5634107, “The design, synthesis, and inhibition of Clostridioides difficile spore germination by acyclic and bicyclic tertiary amide analogs of cholate” (Eur J Med Chem, 2023).

Tests used:
Clostridioides difficile [1] = experiment: Inhibition of spore germination in Clostridium difficile R20291 assessed as residual activity at 125 uM measured every minute for 2 hrs by absorbance based analysis relative to control; format: functional
Method in brief: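 Single-concentration screen of R20291 spores (OD580 1.0) in 100 mM sodium phosphate, pH 6.0, with 5 mg/mL bicarbonate and 2.5% DMSO. Compound at 125 μM final, in triplicate, with 6 mM taurocholate and 12 mM glycine. OD580 is read each minute for 2 h, normalized to time zero, and compared with untreated spores.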

Clostridioides difficile [2] = experiment: Inhibition of spore germination in Clostridium difficile R20291 assessed as inhibition of spore germination measured every minute for 2 hrs by absorbance based analysis; format: functional, organism-based; settings: R20291, 2 h
Method in brief: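 Spores of strain R20291 diluted to OD580 1.0 in 100 mM sodium phosphate, pH 6.0, with 5 mg/mL sodium bicarbonate. Germinant is 6 mM taurocholate plus 12 mM glycine, with compound at various concentrations. OD580 is read every minute for 2 h and normalized to time zero. Value is fitted from percent germination versus log concentration.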

Row | SMILES | Activity (Clostridioides difficile [1]) [%] | IC50 (Clostridioides difficile [2]) [µM]
1 | C[C@H](CCC(=O)N1CCCC1)[C@H]1CC[C@H]2[C@@H]3[C@H](O)C[C@@H]4C[C@H](O)CC[C@]4(C)[C@H]3C[C@H](O)[C@]12C | 29 | 38
2 | C[C@H](CCC(=O)N1CCc2ccccc2C1)[C@H]1CC[C@H]2[C@@H]3[C@H](O)C[C@@H]4C[C@H](O)CC[C@]4(C)[C@H]3C[C@H](O)[C@]12C | 78 | –
3 | C[C@H](CCC(=O)N1CCc2cc(F)ccc21)[C@H]1CC[C@H]2[C@@H]3[C@H](O)C[C@@H]4C[C@H](O)CC[C@]4(C)[C@H]3C[C@H](O)[C@]12C | 5 | 0.4
4 | C[C@H](CCC(=O)N1CCc2cc(Br)ccc2C1)[C@H]1CC[C@H]2[C@@H]3[C@H](O)C[C@@H]4C[C@H](O)CC[C@]4(C)[C@H]3C[C@H](O)[C@]12C | 100 | –
5 | C[C@H](CCC(=O)N1CCC(O)CC1)[C@H]1CC[C@H]2[C@@H]3[C@H](O)C[C@@H]4C[C@H](O)CC[C@]4(C)[C@H]3C[C@H](O)[C@]12C | 88 | –
6 | Cc1ccc2c(c1)CCCN2C(=O)CC[C@@H](C)[C@H]1CC[C@H]2[C@@H]3[C@H](O)C[C@@H]4C[C@H](O)CC[C@]4(C)[C@H]3C[C@H](O)[C@]12C | 100 | –
7 | C[C@H](CCC(=O)N1CCCCC1)[C@H]1CC[C@H]2[C@@H]3[C@H](O)C[C@@H]4C[C@H](O)CC[C@]4(C)[C@H]3C[C@H](O)[C@]12C | 15 | 37
8 | C[C@H](CCC(=O)N1CCc2ccccc21)[C@H]1CC[C@H]2[C@@H]3[C@H](O)C[C@@H]4C[C@H](O)CC[C@]4(C)[C@H]3C[C@H](O)[C@]12C | 4 | 1
9 | COc1ccc2c(c1)N(C(=O)CC[C@@H](C)[C@H]1CC[C@H]3[C@@H]4[C@H](O)C[C@@H]5C[C@H](O)CC[C@]5(C)[C@H]4C[C@H](O)[C@]13C)CC2 | 100 | –
10 | C[C@H](CCC(=O)N(C)c1ccccc1)[C@H]1CC[C@H]2[C@@H]3[C@H](O)C[C@@H]4C[C@H](O)CC[C@]4(C)[C@H]3C[C@H](O)[C@]12C | 31 | 32
11 | C[C@H](CCC(=O)N1CCc2cc(Cl)ccc21)[C@H]1CC[C@H]2[C@@H]3[C@H](O)C[C@@H]4C[C@H](O)CC[C@]4(C)[C@H]3C[C@H](O)[C@]12C | 70 | –
12 | C[C@H](CCC(=O)N1CCc2c(Cl)cccc21)[C@H]1CC[C@H]2[C@@H]3[C@H](O)C[C@@H]4C[C@H](O)CC[C@]4(C)[C@H]3C[C@H](O)[C@]12C | 95 | –
13 | C[C@H](CCC(=O)N1CCCc2ccccc21)[C@H]1CC[C@H]2[C@@H]3[C@H](O)C[C@@H]4C[C@H](O)CC[C@]4(C)[C@H]3C[C@H](O)[C@]12C | 17 | 22
14 | Cc1ccc2c(c1)CCN2C(=O)CC[C@@H](C)[C@H]1CC[C@H]2[C@@H]3[C@H](O)C[C@@H]4C[C@H](O)CC[C@]4(C)[C@H]3C[C@H](O)[C@]12C | 100 | –
15 | COc1ccc2c(c1)CCN(C(=O)CC[C@@H](C)[C@H]1CC[C@H]3[C@@H]4[C@H](O)C[C@@H]5C[C@H](O)CC[C@]5(C)[C@H]4C[C@H](O)[C@]13C)C2 | 100 | –
16 | CCN(CC)C(=O)CC[C@@H](C)[C@H]1CC[C@H]2[C@@H]3[C@H](O)C[C@@H]4C[C@H](O)CC[C@]4(C)[C@H]3C[C@H](O)[C@]12C | 0.05 | 29
17 | C[C@H](CCC(=O)N1CCc2cc(Br)ccc21)[C@H]1CC[C@H]2[C@@H]3[C@H](O)C[C@@H]4C[C@H](O)CC[C@]4(C)[C@H]3C[C@H](O)[C@]12C | 90 | –
